How the values were obtained:
[1] = Stability of compound at pH 2; assay type: physicochemical; settings: buffer
[2] = Stability of compound at pH 6; assay type: physicochemical; settings: buffer
[3] = Cytotoxicity against mutant K-ras-transformed human T29Kt1 cells assessed as cell viability after 3 days by sulforhodamine B assay; assay type: functional, cell-based; settings: T29Kt1, 72 h
How it was run: (§1)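 Monolayer cultures were grown in RPMI-1640 or DMEM with 10% heat-inactivated fetal calf serum and penicillin/streptomycin, at 37°C and 5% CO2. Cells were exposed for 3 days to compound from 10−4.5 M (31.6 μM) down to 10−8 M (10 nM), with 1% DMSO as the control. Viability was read by sulforhodamine B. IC50 was the dose halving surviving cells versus control, run in quadruplicate and repeated at least three times.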

[4] = Stability of compound at pH 7.4; assay type: physicochemical; settings: buffer
[5] = Stability of compound at pH 9; assay type: physicochemical; settings: buffer
[6] = Cytotoxicity against human T29 cells assessed as cell viability after 3 days by sulforhodamine B assay; assay type: cell-based; settings: T29, 72 h; how it was run: as §1
NCI-H460 = assay: Cytotoxicity against human H460 cells assessed as cell viability after 3 days by sulforhodamine B assay; assay type: functional, cell-based; settings: NCI-H460, 72 h; how it was run: as §1
[7] = Stability of compound at pH 4; assay type: physicochemical; settings: buffer

Row | Stability [1] | Stability [2] | Stability [4] | Stability [5] | Stability [7] | SMILES | IC50 [3] | IC50 [6] | IC50 (NCI-H460)
1 | Unstable | Stable | Stable | Stable | Stable | OCc1cn(Cc2cccc(F)c2)c2ccccc12 | 20 nM | > 31600 nM | 40 nM
2 | Unstable | Stable | Stable | Stable | Stable | COc1ccc(Cn2cc(CO)c3ccccc32)cc1 | 63 nM | > 31600 nM | 79 nM
3 | Unstable | Stable | Stable | Stable | Stable | OCc1cn(Cc2ccc(Br)c(Br)c2)c2ccccc12 | 100 nM | > 31600 nM | 50 nM
4 | Unstable | Stable | Stable | Stable | Stable | OCc1cn(Cc2cccc(Br)c2)c2ccccc12 | 32 nM | > 31600 nM | 28 nM
5 | Unstable | Stable | Stable | Stable | Stable | OCc1cn(Cc2ccc(Cl)cc2)c2ccc(F)cc12 | 80 nM | 8120 nM | 30 nM
6 | Unstable | Stable | Stable | Stable | Stable | OCc1cn(Cc2ccc(F)cc2)c2ccccc12 | 30 nM | 17000 nM | 118 nM
7 | Unstable | Stable | Stable | Stable | Stable | COc1ccc2c(c1)c(CO)cn2Cc1ccc(Cl)cc1 | 12500 nM | > 31600 nM | 1510 nM
8 | Unstable | Stable | Stable | Stable | Stable | Cc1cccc(Cn2cc(CO)c3ccccc32)c1 | 1000 nM | > 31600 nM | 31 nM
9 | Unstable | Stable | Stable | Stable | Stable | Cc1ccc(Cn2cc(CO)c3ccccc32)cc1 | 150 nM | > 31600 nM | 31 nM
10 | Unstable | Stable | Stable | Stable | Stable | Cc1ccc(Cn2cc(CO)c3cc(F)ccc32)cc1 | 30 nM | 11700 nM | 10 nM
11 | Unstable | Stable | Stable | Stable | Stable | OCc1cn(Cc2ccc(C(F)(F)F)cc2)c2ccccc12 | 1250 nM | > 31600 nM | 1250 nM
12 | Unstable | Stable | Stable | Stable | Stable | OCc1cn(Cc2cccc(C(F)(F)F)c2)c2ccccc12 | 560 nM | > 31600 nM | 39 nM
13 | Unstable | Stable | Stable | Stable | Stable | OCc1cn(Cc2ccccc2)c2ccccc12 | 30 nM | 14500 nM | 112 nM
14 | Unstable | Stable | Stable | Stable | Stable | Cn1cc(CO)c2cc(F)ccc21 | 13800 nM | > 31600 nM | 16900 nM
15 | Unstable | Stable | Stable | Stable | Stable | OCc1cn(Cc2ccccc2Cl)c2ccccc12 | 2510 nM | > 31600 nM | 100 nM
16 | Unstable | Stable | Stable | Stable | Stable | O=[N+]([O-])c1cccc(Cn2cc(CO)c3ccccc32)c1 | 390 nM | > 31600 nM | 39 nM
17 | Unstable | Stable | Stable | Stable | Stable | OCc1cn(Cc2ccc(Cl)cc2Cl)c2ccccc12 | 1580 nM | > 31600 nM | 79 nM
18 | Unstable | Stable | Stable | Stable | Stable | OCc1cn(Cc2ccc(Cl)cc2)c2cc(F)ccc12 | 1000 nM | > 31600 nM | 450 nM
19 | Unstable | Stable | Stable | Stable | Stable | OCc1cn(Cc2ccc(Cl)c(Cl)c2)c2ccccc12 | 310 nM | > 31600 nM | 31 nM
20 | Unstable | Stable | Stable | Stable | Stable | OCc1cn(Cc2ccc(Cl)cc2)c2ccc(Cl)cc12 | 13000 nM | > 31600 nM | 5750 nM
21 | Unstable | Stable | Stable | Stable | Stable | O=[N+]([O-])c1ccc(Cn2cc(CO)c3ccccc32)cc1 | 150 nM | > 31600 nM | 79 nM
22 | Unstable | Stable | Stable | Stable | Stable | OCc1cn(Cc2ccc(Br)cc2)c2ccccc12 | 390 nM | > 31600 nM | 31 nM
23 | Unstable | Stable | Stable | Stable | Stable | OCc1cn(Cc2cccc(I)c2)c2ccccc12 | 20 nM | > 31600 nM | 100 nM

Row | SMILES | Stability [1] | Stability [2] | Stability [4] | Stability [5] | Stability [7] | IC50 [3] | IC50 [6] | IC50 (NCI-H460)
24 | O=Cc1cn(Cc2cccc([N+](=O)[O-])c2)c2ccccc12 | Stable | – | Stable | – | – | 500 nM | > 31600 nM | 39 nM
25 | O=Cc1cn(Cc2cccc(Br)c2)c2ccccc12 | Stable | – | Stable | – | – | 1580 nM | > 31600 nM | 39 nM
26 | O=Cc1cn(Cc2ccc(Br)cc2)c2ccccc12 | Stable | – | Stable | – | – | 250 nM | > 31600 nM | 31 nM
27 | O=Cc1cn(Cc2ccc(Cl)cc2Cl)c2ccccc12 | Stable | – | Stable | – | – | 1580 nM | > 31600 nM | 100 nM
28 | CC(C)Cn1cc(C=O)c2ccccc21 | Stable | – | Stable | – | – | > 31600 nM | > 31600 nM | 1990 nM
29 | O=Cc1cn(Cc2ccc([N+](=O)[O-])cc2)c2ccccc12 | Stable | – | Stable | – | – | 10000 nM | > 31600 nM | 500 nM
30 | O=Cc1cn(Cc2ccc(C(F)(F)F)cc2)c2ccccc12 | Stable | – | Stable | – | – | > 31600 nM | > 31600 nM | 1580 nM
31 | O=Cc1cn(Cc2cccc(Cl)c2)c2ccccc12 | Stable | – | Stable | – | – | 370 nM | > 31600 nM | 37 nM
32 | O=Cc1cn(Cc2ccc(Cl)cc2)c2cc(Br)ccc12 | Stable | – | Stable | – | – | 32000 nM | 21000 nM | 90 nM
33 | O=Cc1cn(Cc2ccccc2)c2ccccc12 | Stable | – | Stable | – | – | 5000 nM | > 31600 nM | 45 nM
34 | O=Cc1cn(Cc2ccccc2F)c2ccccc12 | Stable | – | Stable | – | – | 310 nM | > 31600 nM | 100 nM
35 | Cc1cccc(Cn2cc(C=O)c3ccccc32)c1 | Stable | – | Stable | – | – | 6300 nM | > 31600 nM | 39 nM
36 | O=Cc1cn(Cc2ccc(Cl)cc2)c2ccc(F)cc12 | Stable | – | Stable | – | – | 9090 nM | > 31600 nM | 290 nM
37 | O=Cc1cn(Cc2ccc(Cl)cc2)c2cc(F)ccc12 | Stable | – | Stable | – | – | 9190 nM | > 31600 nM | 120 nM
38 | O=Cc1cn(Cc2ccc(Cl)cc2)c2ccccc12 | Stable | – | Stable | – | – | 2510 nM | > 31600 nM | 250 nM
39 | O=Cc1cn(CCCOc2ccc(Cl)cc2)c2ccccc12 | Stable | – | Stable | – | – | 4890 nM | > 31600 nM | 45 nM

From ChEMBL document CHEMBL1772965, “Analogues and derivatives of oncrasin-1, a novel inhibitor of the C-terminal domain of RNA polymerase II and their antitumor activities” (J Med Chem, 2011)
